Test results as given in ChEMBL document CHEMBL1124337, “Structure-activity relationships in prazosin-related compounds. Effect of replacing a piperazine ring with an alkanediamine moiety on alpha 1-adrenoreceptor blocking activity” (J Med Chem, 1989).

Columns and labels:
[1] = biological target: T1, Adrenergic receptor alpha-2 (Rattus norvegicus, UniProt P22086+P19328+P22909); assay: Antagonist activity for Alpha-2 adrenergic receptor against clonidine in rat vas deferences; assay type: functional
T1 sequence (P22086 whole entry): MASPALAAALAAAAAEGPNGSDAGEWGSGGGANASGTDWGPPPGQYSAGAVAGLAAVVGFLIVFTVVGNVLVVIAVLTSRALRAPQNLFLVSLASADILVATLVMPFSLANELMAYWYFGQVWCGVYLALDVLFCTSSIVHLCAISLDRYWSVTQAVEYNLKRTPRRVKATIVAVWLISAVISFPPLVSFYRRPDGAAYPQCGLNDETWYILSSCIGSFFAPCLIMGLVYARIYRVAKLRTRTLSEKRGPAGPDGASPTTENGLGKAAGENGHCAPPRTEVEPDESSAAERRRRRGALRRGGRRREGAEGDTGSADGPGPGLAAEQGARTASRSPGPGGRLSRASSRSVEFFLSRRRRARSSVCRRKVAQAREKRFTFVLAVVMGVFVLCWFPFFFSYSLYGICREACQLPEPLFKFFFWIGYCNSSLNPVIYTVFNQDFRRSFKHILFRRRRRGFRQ
T1 sequence (P19328 whole entry): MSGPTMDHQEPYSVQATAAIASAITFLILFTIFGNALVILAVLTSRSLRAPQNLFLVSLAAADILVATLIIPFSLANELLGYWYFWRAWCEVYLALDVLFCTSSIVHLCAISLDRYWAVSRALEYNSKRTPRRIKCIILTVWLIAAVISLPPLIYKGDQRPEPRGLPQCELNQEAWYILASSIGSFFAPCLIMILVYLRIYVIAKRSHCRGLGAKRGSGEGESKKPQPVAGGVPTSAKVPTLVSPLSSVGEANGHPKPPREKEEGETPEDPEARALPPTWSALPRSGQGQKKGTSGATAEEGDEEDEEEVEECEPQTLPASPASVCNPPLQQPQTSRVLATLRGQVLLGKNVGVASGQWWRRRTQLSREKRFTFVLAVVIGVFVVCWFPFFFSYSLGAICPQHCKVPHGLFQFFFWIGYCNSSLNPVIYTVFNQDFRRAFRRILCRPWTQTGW
T1 sequence (P22909 whole entry): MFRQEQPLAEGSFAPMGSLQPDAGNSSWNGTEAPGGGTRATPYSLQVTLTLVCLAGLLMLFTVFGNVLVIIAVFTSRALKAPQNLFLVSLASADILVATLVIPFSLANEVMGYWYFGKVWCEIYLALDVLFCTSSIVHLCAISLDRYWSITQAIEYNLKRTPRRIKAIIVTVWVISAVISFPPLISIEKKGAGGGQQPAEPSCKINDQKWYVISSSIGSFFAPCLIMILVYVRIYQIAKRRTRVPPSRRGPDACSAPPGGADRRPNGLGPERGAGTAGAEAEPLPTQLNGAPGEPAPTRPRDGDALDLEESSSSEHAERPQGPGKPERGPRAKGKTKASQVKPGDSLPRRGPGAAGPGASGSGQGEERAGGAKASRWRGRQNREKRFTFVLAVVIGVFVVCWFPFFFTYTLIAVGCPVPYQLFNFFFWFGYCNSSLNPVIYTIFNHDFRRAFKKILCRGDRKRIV

[2] = biological target: T2, Adrenergic receptor alpha-1 (Rattus norvegicus, UniProt P15823+P23944+P43140); assay: Antagonist activity for Alpha-1 adrenergic receptor against norepinephrine in rat vas deferences; assay type: functional
T2 sequence (P15823 whole entry): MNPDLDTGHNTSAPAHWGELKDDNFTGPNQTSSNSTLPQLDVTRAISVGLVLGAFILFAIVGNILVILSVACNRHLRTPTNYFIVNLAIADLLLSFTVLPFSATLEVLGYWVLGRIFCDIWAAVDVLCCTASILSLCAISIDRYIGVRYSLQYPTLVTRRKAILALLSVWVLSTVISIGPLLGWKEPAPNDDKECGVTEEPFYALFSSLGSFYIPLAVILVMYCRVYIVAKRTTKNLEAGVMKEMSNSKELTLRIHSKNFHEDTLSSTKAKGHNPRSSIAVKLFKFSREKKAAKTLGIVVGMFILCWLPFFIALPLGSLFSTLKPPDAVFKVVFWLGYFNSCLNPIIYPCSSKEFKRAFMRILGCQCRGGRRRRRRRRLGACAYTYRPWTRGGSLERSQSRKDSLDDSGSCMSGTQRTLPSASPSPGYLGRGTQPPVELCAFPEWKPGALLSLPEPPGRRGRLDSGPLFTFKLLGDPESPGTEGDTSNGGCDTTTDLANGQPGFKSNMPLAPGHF
T2 sequence (P23944 whole entry): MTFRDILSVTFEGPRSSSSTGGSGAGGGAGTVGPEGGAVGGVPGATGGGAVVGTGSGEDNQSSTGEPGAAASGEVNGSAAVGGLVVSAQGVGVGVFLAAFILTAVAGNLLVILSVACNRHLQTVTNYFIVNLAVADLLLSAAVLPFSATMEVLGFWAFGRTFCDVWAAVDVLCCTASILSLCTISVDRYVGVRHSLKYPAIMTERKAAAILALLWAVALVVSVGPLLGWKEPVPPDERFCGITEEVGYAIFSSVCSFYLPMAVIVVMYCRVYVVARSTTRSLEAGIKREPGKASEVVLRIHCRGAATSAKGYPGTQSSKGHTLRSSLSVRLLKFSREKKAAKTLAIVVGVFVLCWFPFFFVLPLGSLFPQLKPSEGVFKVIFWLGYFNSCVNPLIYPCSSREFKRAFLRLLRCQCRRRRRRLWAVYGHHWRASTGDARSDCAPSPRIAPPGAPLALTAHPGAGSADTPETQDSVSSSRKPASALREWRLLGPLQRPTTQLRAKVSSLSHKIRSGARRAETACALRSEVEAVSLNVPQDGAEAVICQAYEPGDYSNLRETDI
T2 sequence (P43140 whole entry): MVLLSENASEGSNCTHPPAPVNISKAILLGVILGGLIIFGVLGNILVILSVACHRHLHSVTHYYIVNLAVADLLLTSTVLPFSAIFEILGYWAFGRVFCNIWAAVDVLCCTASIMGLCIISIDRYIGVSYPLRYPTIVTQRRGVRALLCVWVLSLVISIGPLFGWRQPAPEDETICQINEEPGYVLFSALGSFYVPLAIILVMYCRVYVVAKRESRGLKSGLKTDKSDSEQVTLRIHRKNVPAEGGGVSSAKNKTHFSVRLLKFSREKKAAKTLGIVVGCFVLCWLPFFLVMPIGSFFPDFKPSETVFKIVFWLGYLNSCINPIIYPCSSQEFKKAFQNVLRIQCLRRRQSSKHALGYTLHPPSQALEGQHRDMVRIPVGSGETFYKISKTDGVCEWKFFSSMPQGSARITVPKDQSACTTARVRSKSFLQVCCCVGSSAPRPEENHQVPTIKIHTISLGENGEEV

[3] = biological target: T1, Adrenergic receptor alpha-2; assay: Compound evaluated for antagonist activity to alpha-2 adrenergic receptor in a competitive assay against clonidine in rat vas deferences; assay type: functional
Outline: (§1)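 Male albino rat (175–200 g) vas deferens in 20 mL Krebs baths containing propranolol 1 μM and cocaine 10 μM, loading tension 0.5–0.8 g. Field stimulation at 0.1 Hz, 3-ms pulses, fixed 10–35 V. After ≥1 h equilibration, a cumulative clonidine curve (twitch inhibition) was run, then 30 min antagonist and a second curve. Time-matched controls were run. pA2 came from Schild plots (slope constrained to −1), three antagonist concentrations ×5, or van Rossum for two concentrations.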

[4] = biological target: T2, Adrenergic receptor alpha-1; assay: Compound evaluated for antagonist activity to alpha-1 adrenergic receptor in a competitive assay against norepinephrine in rat vas deferences; assay type: functional
Outline: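 Epididymal portion (14 mm) of male albino rat (175–200 g) vas deferens in Krebs with propranolol 1 μM and cocaine 10 μM, tension 0.4 g, equilibrated ≥1 h. Cumulative norepinephrine contraction curves: the first was discarded and the second was the control. A third curve followed 30 min antagonist incubation. Responses were taken as % of control maximum, corrected by untreated time-controls. Dose ratios at EC50 (three concentrations ×5) gave Schild pA2 with slope constrained to −1.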

[5] = biological target: Adrenergic receptor alpha-1 (Rattus norvegicus) (UniProt P15823+P23944+P43140); assay: Selectivity ratio is the antilog of the difference between pA2 at alpha-1 and alpha-2 adrenergic receptors
Outline: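 Ratio calculated as the antilog of the difference between the pA2 values from the norepinephrine (α1, epididymal vas deferens) and clonidine (α2, field-stimulated vas deferens) Schild analyses in rat tissue.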

[6] = species: Rattus norvegicus; assay: Compound was tested for its effect in reducing the mean blood pressure after 2 min in male wistar rats; assay type: functional
Outline: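 Male Wistar rats (400–490 g) under equithesin (3 mL/kg, then 0.8 mL/kg ip, with supplements every 90–120 min). Dosing was a single pulse iv injection into the jugular vein of 100 μg/kg in 30 μL, flushed with 100 μL saline, after a vehicle-only control. Carotid mean arterial pressure was followed over time as % decrease, given as mean ± SE, with paired t test.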

[7] = biological target: T1, Adrenergic receptor alpha-2; assay: Compound evaluated for antagonist activity to Alpha-2 adrenergic receptor in a competitive assay against clonidine in rat vas deferences; assay type: functional; outline: as §1

In the case of COc1cc2nc(NCCCCCCN(C)C(=O)c3ccco3)nc(N)c2cc1OC, the pA2 [1] is reported as 5.76 and the pA2 [2] is reported as 8.17.

Compound COc1cc2nc(N(C)CCCCCCNC(=O)c3ccco3)nc(N)c2cc1OC has a pA2 [1] of 5.98 and a pA2 [2] of 8.53.

For COc1cc2nc(NCCCNC(=O)c3ccco3)nc(N)c2cc1OC, the pA2 [3] was 5.99, the pA2 [4] was 8.01 and the Ratio [5] was 105.

COc1cc2nc(N(C)CCCCN(C)C(=O)c3ccco3)nc(N)c2cc1OC showed a pA2 [1] of 6.5 and a pA2 [2] of 8.15.

For COc1cc2nc(NCCCCCCCNC(=O)c3ccco3)nc(N)c2cc1OC, the pA2 [1] was 5.04 and the pA2 [2] was 7.54.

Compound COc1cc2nc(NCCCCCNC(=O)c3ccco3)nc(N)c2cc1OC has a pA2 [3] of 5.01, a pA2 [4] of 7.72 and a Ratio [5] of 513.

Compound COc1cc2nc(NCCCCCCCCNC(=O)c3ccco3)nc(N)c2cc1OC has a pA2 [1] of 4.78 and a pA2 [2] of 7.22.

COc1cc2nc(N(C)CCCN(C)C(=O)c3ccco3)nc(N)c2cc1OC showed a pA2 [1] of 6.45 and a pA2 [2] of 7.41.

Compound COc1cc2nc(N(C)CCN(C)C(=O)c3ccco3)nc(N)c2cc1OC has a pA2 [1] of 5.52 and a pA2 [2] of 6.7.

Work on COc1cc2nc(N(C)CCCCCN(C)C(=O)c3ccco3)nc(N)c2cc1OC yielded a pA2 [1] of 6.68 and a pA2 [2] of 8.83.

Compound COc1cc2nc(N(C)CCCCCCN(C)C(=O)c3ccco3)nc(N)c2cc1OC has a pA2 [1] of 6.84, a pA2 [2] of 8.93 and a Reduction [6] of 57.5%.

In the case of COc1cc2nc(NCCNC(=O)c3ccco3)nc(N)c2cc1OC, the pA2 [1] is reported as 5.37 and the pA2 [2] is reported as 8.28.

COc1cc2nc(N(C)CCNC(=O)c3ccco3)nc(N)c2cc1OC gave a pA2 [7] of 5.2 and a pA2 [2] of 8.03.

COc1cc2nc(NCCCCCCNC(=O)c3ccco3)nc(N)c2cc1OC was tested, and the pA2 [3] was 4.51, the pA2 [4] was 7.88 and the Ratio [5] was 2340.

COc1cc2nc(N(C)CCCCCCCN(C)C(=O)c3ccco3)nc(N)c2cc1OC showed a pA2 [1] of 6.55 and a pA2 [2] of 8.6.

In the case of COc1cc2nc(N(C)CCCCCCCCN(C)C(=O)c3ccco3)nc(N)c2cc1OC, the pA2 [1] is reported as 6.31 and the pA2 [2] is reported as 8.1.

Compound COc1cc2nc(NCCCCNC(=O)c3ccco3)nc(N)c2cc1OC has a pA2 [3] of 6.03, a pA2 [4] of 8.25 and a Ratio [5] of 170.

Compound COc1cc2nc(N3CCN(C(=O)c4ccco4)CC3)nc(N)c2cc1OC [PRAZOSIN] has a Reduction [6] of 38.5%.
